Active and inactive are the calls of the source. The rule behind the calls is not given here.

The first assay deals with T1, Neutrophil elastase (Homo sapiens) (UniProt P08246).
T1 sequence (whole entry): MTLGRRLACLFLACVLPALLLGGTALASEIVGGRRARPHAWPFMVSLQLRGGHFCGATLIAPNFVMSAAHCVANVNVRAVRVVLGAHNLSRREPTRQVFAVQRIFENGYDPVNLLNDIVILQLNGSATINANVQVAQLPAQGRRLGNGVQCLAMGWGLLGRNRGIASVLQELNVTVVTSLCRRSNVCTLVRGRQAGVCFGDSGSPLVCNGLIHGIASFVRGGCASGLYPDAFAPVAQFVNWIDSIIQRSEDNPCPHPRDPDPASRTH
The experiment in a line: Apparent second-order inactivation rate constant was evaluated against human leukocyte Elastase. The class given is functional.
Take `O=C1c2ccccc2S(=O)(=O)N1CF`: the K obs / 1 1/Ms worked out at 4750.

Take `O=C(/C=C/c1ccccc1)OCN1C(=O)c2ccccc2S1(=O)=O`: the K obs / 1 1/Ms was determined as 2240.

`O=C(CS(=O)(=O)c1ccccc1)OCN1C(=O)c2ccccc2S1(=O)=O`: the K obs / 1 1/Ms is 780.

Turning to `O=C(CCc1ccccc1)OCN1C(=O)c2ccccc2S1(=O)=O`, the K obs / 1 1/Ms turned out to be 2280.

Turning to `O=C(C[S+]([O-])c1ccccc1)OCN1C(=O)c2ccccc2S1(=O)=O` (stereo unspecified), the K obs / 1 1/Ms worked out at 800.

With `O=C(/C=C\Sc1ccccc1)OCN1C(=O)c2ccccc2S1(=O)=O`, the K obs / 1 1/Ms came to 5700.

Regarding `O=C1c2ccccc2S(=O)(=O)N1Cn1ccnc1`, the K obs / 1 1/Ms is 40.

As for `O=C(CSc1ccccc1)OCN1C(=O)c2ccccc2S1(=O)=O`, the K obs / 1 1/Ms was 1790.

Take `O=C(/C=C/Sc1ccccc1)OCN1C(=O)c2ccccc2S1(=O)=O`: the K obs / 1 1/Ms came out at 8390.

With `CC(=O)OCN1C(=O)c2ccccc2S1(=O)=O`, the K obs / 1 1/Ms was 140.

A further assay has as its target T1, Neutrophil elastase (Homo sapiens). The experiment in a line: Apparent second-order inactivation rate constant was evaluated against human leukocyte Elastase; Inactive. It counts as functional. In short, it runs like this:
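Incubation method: human leukocyte elastase (300 nM) with inhibitor in 0.1 M HEPES, pH 7.25, 1% DMSO. Aliquots withdrawn periodically and assayed for residual activity with methoxysuccinyl-Ala-Ala-Pro-Val p-nitroanilide. Pseudo-first-order k_obs taken from slopes of ln(Et/Eo) versus time, then expressed as k_obs/[I] (M⁻¹ s⁻¹). Kinetics analysed by the Kitz–Wilson method.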
Regarding `O=C1c2ccccc2S(=O)(=O)N1CO`, the “K obs / 1 1/Ms” value is “inactive”.
